assay: Toxicity liver stage against HepG2, at 10uM; type: cell-based; set-up: test concentration 10 uM, cell line HepG2-A16-CD81EGFP; conditions: human, HepG2-A16-CD81EGFP cells; read-out: INHIBITION
Summary of the method: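 Uninfected HepG2-A16-CD81EGFP cells, 3 × 10^3 per well, 1536-well, plated on prespotted compound at 10 μM final, parasite-free screening media added to match infected plates; puromycin 10 μM positive, DMSO 0.5% negative; run in parallel with 48 h PbLuc assay at 37 °C, 5% CO2; viability by CellTiter-Glo luminescence, normalized to controls.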

SMILES	cytotoxicity at 10 µM [%]
CSc1nnc(N(CCC#N)CCC#N)s1	8.95
CCCS(=O)(=O)NC(C)C(=O)NCc1ccc(N2CCCC2)nc1 (configuration not stated)	-11.8
COc1ccc(CN2CC[C@H](c3nnc(-c4ccco4)o3)C2)cc1	0.0623
Cc1cc(C)cc(NC(=O)c2cnc(N3CCN(C)CC3)nc2C)c1	-15.5
CCOC(=O)C1CC2(CCOCC2)N2CCC(=O)N12 (configuration not stated)	2.39
COC1CN(C(=O)COC(C)=O)CCC(=O)N(C)c2ccccc21 (configuration not stated)	-3.03
COc1ccccc1N1CCN(c2nc(N)nc3[nH]cnc23)CC1	2.77
Cc1c(C(=O)N2CCNC(=O)C2)sc2nc[nH]c(=O)c12	0.709
CCOc1ccc(S(=O)(=O)NCCCc2ccc(N(C)C)cc2)cc1F	-5.67
COC(=O)c1ccc(C(=O)N2CCC(c3nnc(C)s3)CC2)cc1	4.95
CNC(=O)c1ccc2c(OC)n(C)nc2c1	-2.43
O=C(NCCc1ccncc1)[C@H]1C[C@@H]2CCN(c3nncs3)C[C@H]2O1	4.36
CCn1cc(NC(=O)C2CCC(=O)N2Cc2ccco2)cn1 (configuration not stated)	-0.607
COc1cccc(O[C@H]2CCN(c3nc(C)cc(C)n3)CC[C@@H]2O)c1	2.58
Cc1ccc(S(=O)(=O)N2CC[C@@H]3C[C@H](NC(=O)c4ccncc4)[C@@H]32)cc1	0.385
Cn1ncc2ccc(C3CCCN(Cc4cccs4)C3)nc21 (configuration not stated)	1.88
Cc1ncccc1Oc1nccnc1C1CCCN(C(C)C)C1 (configuration not stated)	-10.1
COc1ccc(-n2cnc(Cl)c2CO)cc1	2.49
O=C(Nc1cnn(CC(F)F)c1)c1cccc(-n2cnnn2)c1	6.01
CN(CCCOc1ccccc1)Cc1nccn1C	2.07
NC(=O)C1CCCN1C(=O)c1cc(C2CC2)nc2ccc(F)cc12 (configuration not stated)	1.75

SMILES	cytotoxicity at 10 µM [%]
COc1cccc(C2CCCN2C(=O)c2ccc(=O)n(C)c2)c1 (configuration not stated)	-1.72
Cc1nc(CNC(=O)NCC(F)(F)F)oc1C	-1.72
O=C(NC1CCS(=O)(=O)c2ccccc21)c1cccs1 (configuration not stated)	-0.0399
CC(C)(CNC(=O)C1CCCN1S(C)(=O)=O)N1CCOCC1 (configuration not stated)	2.72
Cc1noc(C)c1NS(=O)(=O)c1cc(Cl)c(Cl)c(C(=O)O)c1	4.86
CCOCCC1(CNC(=O)c2ccncc2Cl)CCC1	5.38
CCNC(=O)COc1ccc(C(=O)NC(C)CCc2ccco2)cc1 (configuration not stated)	12.2
CC(C)c1noc(CCC(=O)NC(C)c2nnc3n2CCC3)n1 (configuration not stated)	2.59
CCS(=O)(=O)N1CCC(NCC2CNc3cc(C)nn3C2)CC1 (configuration not stated)	0.286
Cc1ccc(C)c(CC(=O)NC2(C#N)CCOCC2)c1	6.31
CCN(C1CCN(c2cccc(F)c2C(C)=O)CC1)S(C)(=O)=O	5.17
CC(C)C1CCCN1C(=O)c1ccc(-n2ncc(C#N)c2N)cc1 (configuration not stated)	-1.89
CCSc1ccc(C(=O)N2CCCCC2C(=O)N2CCCC2)cn1 (configuration not stated)	10.5
O=C(c1ccc(F)c(F)c1)N1CCCCC1c1nc[nH]n1 (configuration not stated)	-7.47
COCCC(=O)N1CCCC1c1cccc(C)c1C (configuration not stated)	5.79
C=C(C)CN1C(=O)CC(Cc2ccc(F)cc2)C1=O (configuration not stated)	1.62
CCN(C(=O)CN1CCCC1c1cccs1)c1ccccc1C (configuration not stated)	3.7
COCc1cccc(C(=O)N(C)Cc2ncc(C)c(OC)c2C)c1	-13.1
O=C(Nc1ccccn1)C1CCN(Cc2cccc3c2OCCO3)CC1	-0.586
CC(C)C(=O)N1CCC(NCc2c(C(C)C)nn(C)c2N(C)C)CC1	5.21
O=C1CCN(CCCS(=O)(=O)c2ccc(Cl)cc2)CCN1	2.43

SMILES	cytotoxicity at 10 µM [%]
CC(C)(C)OC(=O)N1CSC[C@@H]1C(=O)NCc1ccsc1	8.77
CCC(C)N(C)CCNC(=O)NCc1cccc(-n2cncn2)c1 (configuration not stated)	-8.1
Cc1nc(C)n(C2CCCN(C(=O)CCc3ccncc3)C2)n1 (configuration not stated)	-5.23
CCN1CC[C@@H]2OC[C@H](C(=O)NCc3cccs3)C[C@@H]2C1	-106
Cn1ncc2c1C(COCC1CC1)CN(Cc1ccco1)C2 (configuration not stated)	-78.6
Cn1ccc(C(=O)NC2CCC23CCN(C(=O)N2CCCC2)CC3)c1 (configuration not stated)	2.01
Cc1cc2nc(C3CCCCC3)c(-c3ccnc(NCCO)n3)cn2n1	-0.0295
Cc1cc(C(=O)N2CCC3(CC2)c2nc[nH]c2CCN3CC(C)C)no1	11.1
COC(=O)c1ccc(CNC2CC(=O)N(Cc3cccc(F)c3)C2)cc1 (configuration not stated)	4.43
COCc1nnc(C(=O)N(C)Cc2cnc3ccccn23)o1	1.69
CCn1cncc1C1CC(=O)Nc2c1c(C)nn2C (configuration not stated)	-0.557
CC(C)N1CC(C(=O)N2CCc3c(nc(CC4CC4)[nH]c3=O)C2)CC1=O (configuration not stated)	-8.25
Cc1cccc2[nH]c(C3CCN(C(=O)c4cnc[nH]c4=O)CC3)nc12	2.75
CCNc1ncc(C(=O)NCCNc2ccncc2C)cn1	-6.83
COc1cccc(C(=O)N2C[C@@H](CN(C)CCO)[C@@H](CO)C2)c1C	-4.17
CCC[C@H]1CN(C(=O)Cn2ccccc2=O)C[C@@H]1NS(C)(=O)=O	11.1
Cc1cc(C)cc(N2CCN(C(=O)C3CN(C)C(=O)N3)CC2=O)c1 (configuration not stated)	-5.13
N#Cc1ccccc1CN1CCC(c2nccn2CC2CCC2)CC1	-10.1
COCCn1cnnc1C(C)NC(=O)c1[nH]c2c(C)cc(C)cc2c1C (configuration not stated)	-9.11
CC[C@@]1(O)CCN(C(=O)c2ccc(-n3cnnc3)cc2)C[C@H]1O	3.86
Cc1cccc2c1nc(CCO)n2-c1ccc(NS(C)(=O)=O)nc1	2.34

SMILES	cytotoxicity at 10 µM [%]
CCNC(=O)N1CCC(Nc2nccc(NCC)n2)CC1	-3.6
CC(C)NCC1(O)CCCN(CCC2CCCCC2)C1=O (configuration not stated)	-2.53
Nc1nnc(CCCNC(=O)c2ccc(C3CCCNC3)cc2)s1 (configuration not stated)	-1.28
Cc1nc(NCCSc2cnn[nH]2)c2cccnc2n1	2.98
CN1CCCC2(CCN(c3cccc(C#N)n3)C2)C1=O (configuration not stated)	3.61
O=C1CCC(=O)N1c1nn(Cc2ccccc2Cl)cc1Cl	-6.69
COCCCNC(=O)CN(C)C(=O)c1ccccc1O	-7.04
Cc1ccc2oc(C(=O)N3CCCC(n4ccnc4C)C3)cc2n1 (configuration not stated)	-3.37
N#Cc1ccc(F)c(CN2CCCC2Cn2cccn2)c1 (configuration not stated)	-7.69
Cc1nocc1C(=O)N1CCOC2(COCCN(C(C)C)C2)C1 (configuration not stated)	10
Cc1nc2c(cc1C(=O)O)CCN(Cc1ccsc1)CC2	9.62
c1cncc(N2CCCn3nnc(COCC4CC4)c3C2)c1	5.5
CN(C)C(=O)N1CCC2(CC1)CCN(Cc1ccccn1)C2=O	2.05
Cc1noc(C)c1CN1C[C@@H](N(C)Cc2ccco2)[C@H]2OCCC[C@H]21	-70.9
CN(C)S(=O)(=O)N1CCC[C@]2(C[C@@H](Oc3ncccc3F)CO2)C1	-82.2
CN(C)CCN1CCCC12CCN(C(=O)c1cccn1C)CC2	-2.03
c1csc(CN2CCn3c(Cn4cncn4)cnc3C2)c1	-71.7
c1csc(CN2CCc3nnc(COc4cncnc4)n3CC2)c1	2.49
CN(C)S(=O)(=O)N1C[C@H]2CC[C@@H](C1)N(Cc1ccc3c(c1)OCCO3)C2	4.52

Reference: ChEMBL document CHEMBL4513216, “Probing the Open Global Health Chemical Diversity Library for Multistage-Active Starting Points for Next-Generation Antimalarials” (ACS Infect Dis, 2020)
